Among the data in ChEMBL document CHEMBL3352109, “Synthesis and antifungal activity of substituted salicylaldehyde hydrazones, hydrazides and sulfohydrazides” (Bioorg Med Chem, 2014) are MIC80 and Activity values, retold here.

Structures are written as SMILES. ≈ marks a conversion by molar mass, not a printed value. Calls of active or inactive are those of the source. The rule behind the calls is not given here.

By MIC80 is commonly meant an inhibitory concentration at the 80% level, which refers to growth in some studies and to a panel of isolates in others.

Series [1] deals with Candida albicans. The series can be described thus: Antifungal activity against Candida albicans ATCC 10231 by NCCLS method. It is filed as functional. The essentials:
(§1)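 Broth dilution per NCCLS yeast reference method, in HEPES-buffered RPMI with 1% DMSO. MIC80 is the lowest concentration giving more than 80% growth inhibition versus positive (no-drug) controls. Read by visual scoring, not absorbance. Highest level tested 125 µg/mL.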

The test system of series [2] is Nakaseomyces glabratus. As to the kind of experiment: Antifungal activity against Candida glabrata ATCC 48435 by NCCLS method. Format: functional. In short, it runs like this: as §1
Series [3] concerns Vero. As to the kind of experiment: Cytotoxicity against african green monkey Vero cells assessed as reduction in cell viability at 100 times MIC80 after 24 hrs by CellTiter 96 non-radioactive cell proliferation assay. Format: cell-based. The following applies: chlorocebus sabaeus. The essentials:
(§2)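 Cells exposed for 24 h at 37 °C, 5% CO2, to compound diluted in medium at the antifungal MIC and at 5, 10 and 100× MIC. Tetrazolium dye added for 1–4 h, then stop solution for 1 h at room temperature. Formazan read at 570 nm. Viability is the drug-well/no-drug (1% DMSO) control absorbance ratio, with control set to 100%. 0.1% saponin served as the death control. Triplicates, mean ± SD.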

The subject of the next series is HepG2. As to the kind of experiment: Cytotoxicity against human HepG2 cells assessed as reduction in cell viability at 100 times MIC80 after 24 hrs by CellTiter 96 non-radioactive cell proliferation assay. Format: cell-based. The following applies: hepg2, 24 h. The essentials:
as §2

The test system of series [4] is Candida albicans. As to the kind of experiment: Antifungal activity against Candida albicans ATCC 10231 at 125 ug/ml by NCCLS method. Format: functional, organism-based.
Series [5] concerns Nakaseomyces glabratus. The series can be described thus: Antifungal activity against Candida glabrata ATCC 48435 at 125 ug/ml by NCCLS method. Format: functional, organism-based.
In series [6] the test system is Vero. The series can be described thus: Cytotoxicity against african green monkey Vero cells assessed as reduction in cell viability at MIC80 after 24 hrs by CellTiter 96 non-radioactive cell proliferation assay relative to control. The following applies: chlorocebus sabaeus. Format: cell-based. In short, it runs like this:
as §2

Series [7] concerns Vero (Chlorocebus sabaeus). The series can be described thus: Cytotoxicity against African green monkey Vero cells assessed as reduction in cell viability at MIC80 after 24 hrs by CellTiter 96 non-radioactive cell proliferation assay.

In the case of `O=C(N/N=C/c1ccccc1O)c1ccc([N+](=O)[O-])cc1`, the MIC80 with Candida albicans [1] and with Nakaseomyces glabratus [2] was 0.5 µg/mL (≈ 1.75 µM) each time. In addition, the Activity result in the series on Vero [3] and with HepG2 was “Non-toxic” throughout.

`O=S(=O)(N/N=C/c1cc(Cl)ccc1O)c1ccccc1`: the outcome in the series on Candida albicans [4] and in the series with Nakaseomyces glabratus [5] was inactive.

For the compound `COc1ccc(S(=O)(=O)N/N=C/c2cc([N+](=O)[O-])ccc2O)cc1`, the outcome with Candida albicans [4] and with Nakaseomyces glabratus [5] was inactive.

Consider `O=[N+]([O-])c1ccc(S(=O)(=O)N/N=C/c2ccccc2O)cc1`, for which the outcome in the series on Candida albicans [4] and in the series on Nakaseomyces glabratus [5] was inactive.

With `COc1ccc(O)c(/C=N/NS(=O)(=O)c2ccc([N+](=O)[O-])cc2)c1`, the outcome in the series on Candida albicans [4] and with Nakaseomyces glabratus [5] was inactive.

With `Cc1ccc(S(=O)(=O)N/N=C/c2cc(Br)ccc2O)cc1`, the outcome with Candida albicans [4] and in the series with Nakaseomyces glabratus [5] was inactive.

`O=S(=O)(N/N=C/c1cc(Br)ccc1O)c1ccccc1`: the outcome in the series with Candida albicans [4] and with Nakaseomyces glabratus [5] was inactive.

As to `Cc1ccc(O)c(/C=N/NS(=O)(=O)c2ccc([N+](=O)[O-])cc2)c1`, the result in the series on Candida albicans [4] and with Nakaseomyces glabratus [5] was inactive.

In the case of `COc1ccc(S(=O)(=O)N/N=C/c2cc(Cl)ccc2O)cc1`, the result in the series on Candida albicans [4] and with Nakaseomyces glabratus [5] was inactive.

As for `O=S(=O)(N/N=C/c1ccccc1O)c1ccccc1`, the MIC80 in the series on Nakaseomyces glabratus [2] is 125 µg/mL (≈ 452 µM). Besides, the result with Candida albicans [4] and in the series on Nakaseomyces glabratus [5] was inactive.

For the compound `COc1ccc(O)c(/C=N/NS(=O)(=O)c2ccc3ccccc3c2)c1`, the outcome in the series with Candida albicans [4] and with Nakaseomyces glabratus [5] was inactive.

With `O=S(=O)(N/N=C/c1cc(Cl)ccc1O)c1ccc2ccccc2c1`, the outcome with Candida albicans [4] and in the series with Nakaseomyces glabratus [5] was inactive.

As to `Cc1ccc(O)c(/C=N/NS(=O)(=O)c2ccc(Br)cc2)c1`, the result in the series on Candida albicans [4] and in the series on Nakaseomyces glabratus [5] was inactive.

As for `N/N=C/c1ccccc1O`, the figures for the MIC80 with Candida albicans [1] and against Nakaseomyces glabratus [2] were 16 µg/mL (≈ 118 µM) and 4 µg/mL (≈ 29.4 µM), respectively. In addition, the Activity result in the series on Vero [3] and in the series with HepG2 was “Non-toxic” throughout.

Turning to `Cc1ccc(S(=O)(=O)N/N=C/c2ccccc2O)cc1`, the MIC80 result in the series with Nakaseomyces glabratus [2] was “inactive”. In addition, the result with Candida albicans [4] and with Nakaseomyces glabratus [5] was inactive.

Turning to `Cc1ccc(S(=O)(=O)N/N=C/c2cc(C)ccc2O)cc1`, the result in the series with Candida albicans [4] and in the series on Nakaseomyces glabratus [5] was inactive.

As for `Cc1ccc(O)c(/C=N/NS(=O)(=O)c2ccccc2)c1`, the result with Candida albicans [4] and in the series with Nakaseomyces glabratus [5] was inactive.

In the case of `O=[N+]([O-])c1cc(/C=N/Nc2ccccc2)c(O)c([N+](=O)[O-])c1`, the MIC80 with Candida albicans [1] came out at 2 µg/mL (≈ 6.62 µM); in the series on Nakaseomyces glabratus [2] it was 4 µg/mL (≈ 13.2 µM). For the same compound, the Activity result in the series with Vero [3] and in the series on HepG2 was “Non-toxic” each time.

For `O=C(N/N=C/c1cc(Cl)ccc1O)c1ccccc1`, the MIC80 with Candida albicans [1] and against Nakaseomyces glabratus [2] was 0.5 µg/mL (≈ 1.82 µM) throughout. The Activity entry in the series with Vero [3] and in the series on HepG2 was “Non-toxic” throughout.

In the case of `O=S(=O)(N/N=C/c1cc(Br)ccc1O)c1ccc2ccccc2c1`, the result with Candida albicans [4] and with Nakaseomyces glabratus [5] was inactive.

As to `COc1ccc(O)c(/C=N/NS(=O)(=O)c2ccc(Br)cc2)c1`, the result in the series with Candida albicans [4] and with Nakaseomyces glabratus [5] was inactive.

For `O=[N+]([O-])c1ccc(O)c(/C=N/NS(=O)(=O)c2ccc(Br)cc2)c1`, the result in the series with Candida albicans [4] and in the series on Nakaseomyces glabratus [5] was inactive.

`Cc1ccc(O)c(/C=N/NC(=O)c2ccccc2)c1`: the MIC80 against Candida albicans [1] and with Nakaseomyces glabratus [2] was 1 µg/mL (≈ 3.93 µM) throughout. For the same compound, the Activity (with Vero [6]; in series [7]) was 20% each time.

Consider `Cc1ccc(S(=O)(=O)N/N=C/c2cc(Cl)ccc2O)cc1`, for which the outcome with Candida albicans [4] and with Nakaseomyces glabratus [5] was inactive.

In the case of `O=S(=O)(N/N=C/c1ccccc1O)c1ccc(Br)cc1`, the result in the series with Candida albicans [4] and in the series with Nakaseomyces glabratus [5] was inactive.

Take `O=S(=O)(N/N=C/c1cc(Cl)ccc1O)c1ccc(Br)cc1`: the result in the series with Candida albicans [4] and in the series on Nakaseomyces glabratus [5] was inactive.

For the compound `O=S(=O)(N/N=C/c1ccccc1O)c1ccc2ccccc2c1`, the result in the series on Candida albicans [4] and with Nakaseomyces glabratus [5] was inactive.

Take `COc1ccc(O)c(/C=N/NS(=O)(=O)c2ccccc2)c1`: the outcome with Candida albicans [4] and in the series with Nakaseomyces glabratus [5] was inactive.

Regarding `COc1ccc(S(=O)(=O)N/N=C/c2cc(Br)ccc2O)cc1`, the outcome in the series with Candida albicans [4] and in the series on Nakaseomyces glabratus [5] was inactive.

In the case of `Cc1ccc(O)c(/C=N/NC(=O)c2ccc([N+](=O)[O-])cc2)c1`, the MIC80 was found to be 0.5 µg/mL (≈ 1.67 µM) against Candida albicans [1] and 0.125 µg/mL (≈ 0.418 µM) with Nakaseomyces glabratus [2]. For the same compound, the Activity (in the series on Vero [6]; in series [7]) was 20% in each case.

As to `O=S(=O)(N/N=C/c1cc(Br)ccc1O)c1ccc(Br)cc1`, the result in the series with Candida albicans [4] and in the series on Nakaseomyces glabratus [5] was inactive.

`O=[N+]([O-])c1ccc(S(=O)(=O)N/N=C/c2cc(Br)ccc2O)cc1`: the outcome in the series on Candida albicans [4] and in the series on Nakaseomyces glabratus [5] was inactive.

As to `Cc1ccc(O)c(/C=N/NS(=O)(=O)c2ccc3ccccc3c2)c1`, the outcome with Candida albicans [4] and in the series with Nakaseomyces glabratus [5] was inactive.

For the compound `O=[N+]([O-])c1ccc(O)c(/C=N/NS(=O)(=O)c2ccc3ccccc3c2)c1`, the outcome in the series on Candida albicans [4] and in the series on Nakaseomyces glabratus [5] was inactive.

As for `O=[N+]([O-])c1ccc(O)c(/C=N/NS(=O)(=O)c2ccccc2)c1`, the result with Candida albicans [4] and in the series on Nakaseomyces glabratus [5] was inactive.

Regarding `COc1ccc(S(=O)(=O)N/N=C/c2ccccc2O)cc1`, the result with Candida albicans [4] and with Nakaseomyces glabratus [5] was inactive.
